# Laboratory results: PubChem BioAssay AID588696 (Southern Research Specialized Biocontainment Screening …, 2011)
# The source made the active and inactive calls.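 How the source made its calls: active means inhibition of 30% or more at any tested concentration; inactive means the rest.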
# Target: Aspartyl aminopeptidase (Homo sapiens) (UniProt Q9ULA0)
# Test: human M18 aspartyl aminopeptidase inhibitors, dose response, counter-screen for PfM18AAP inhibitor project, biochemical, QFRET fluorogenic readout, recombinant enzyme (AID 588696)
# Details: recombinant hM18AAP, H-Glu-NHMec fluorogenic cleavage
# Outline: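 Material – recombinant human hM18AAP enzyme · Buffer or medium – pH 7.5 Tris-HCl, 50 mM, plus 2 mM CoCl2, 2% DMSO · Also added – 0.1 mM H-Glu-NHMec substrate · Times – enzyme reaction for 90 min at room temperature · Signal – fluorescence at 370/460 nm · Measure – % inhibition and fitted IC50 · Control set – no-enzyme background wells as low-signal control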
row,SMILES,IC50
1,Cc1c(-c2ccccc2)[nH]c(-c2ccc(O)c(O)c2)[n+]1O,73 µM
2,Oc1ccc(CCNC(c2ccccc2)c2ccccc2)cc1O,41.4 µM
3,CN(CCc1ccc(O)c(O)c1)c1ccnc2ccccc12,31.1 µM
4,O=S1(=O)c2ccccc2-c2cc(-c3nc(-c4ccc(O)c(O)c4)[nH]c3-c3ccccc3)ccc21,46.1 µM
5,Nc1cc(C(=O)c2ccccc2)ccc1O,43.5 µM
6,O=C1c2ccc3c4c(ccc(c24)C(=O)N1O)CC3,89.2 µM
7,Oc1ccc(CCNc2cccc3ccccc23)cc1O,30.4 µM
8,Oc1ccc(-c2csc(Cc3cc4ccccc4[nH]3)n2)cc1O,27.9 µM
9,Oc1ccc(CCNc2ccc3ccccc3c2)cc1O,34 µM
10,Cc1nc(NCCc2ccc(O)c(O)c2)c2c3c(sc2n1)CCC3,52.3 µM
11,Oc1ccc(CCNc2cncc3ccccc23)cc1O,53.4 µM
12,Cc1ccc(-c2nc(-c3ccc(O)c(O)c3)cs2)cc1,26.6 µM
13,O=C1OCCN1CCc1nc(-c2ccc(O)c(O)c2)cs1,45.8 µM
14,COc1ccc2c(c1)C(=O)C(N)CC2 (centres undefined),99.8 µM
15,CC(C)(C)C(=O)OCc1nc(-c2ccc(O)c(O)c2)cs1,33.1 µM
16,CCOc1cccc(-c2nc(-c3ccc(O)c(O)c3)cs2)c1,21.5 µM
17,CCC(C)c1ccc(N)c(O)c1 (centres undefined),44.6 µM

# Same assay, conditions: recombinant hM18AAP, H-Glu-NHMec fluorogenic cleavage; at 50 µM (top of the series)
row,SMILES,inhibition
1,O=C(O)CCCNc1c2ccccc2nc2ccccc12,inactive
2,Oc1ccc(CCNc2c3c(nc4ccccc24)CCCC3)cc1O,inactive
3,O=c1ccc2cc(O)c(O)cc2o1,inactive
4,O=C(O)CCCCNc1c2ccccc2nc2ccccc12,inactive
5,COc1ccc(CCNc2ccnc3ccccc23)cc1OC,inactive

# Same assay, conditions: recombinant hM18AAP, H-Glu-NHMec fluorogenic cleavage; at 100 µM (top of the series)
row,SMILES,inhibition
1,CN(CCc1ccc(O)c(O)c1)c1ccncc1,inactive
2,COc1cccc(-c2nc(-c3ccc(OC)c(OC)c3)cs2)c1,inactive
3,COc1ccc(CCNc2c3c(nc4ccccc24)CCCC3)cc1OC,inactive
4,Oc1ccc(CCNc2c3ccccc3nc3ccccc23)cc1,inactive
5,COc1ccc(CCNc2cccc3ccccc23)cc1OC,inactive
6,Oc1ccc(CCNC2CCN(Cc3ccccc3)CC2)cc1O,inactive
7,NCc1cc2c3c(c(=O)oc2c(O)c1O)CCC3,inactive
8,COc1ccc(CCNC2CCN(C)CC2)cc1OC,inactive
9,O=C(c1ccco1)N1CCN(Cc2cc(=O)c(O)c[nH]2)CC1,inactive
10,Oc1ccc(CCCNc2c3ccccc3nc3ccccc23)cc1O,inactive
11,CCC(C)C(=O)Nc1ccccc1N (centres undefined),inactive
12,COc1ccc(-c2csc(-c3ccccc3)n2)cc1OC,inactive
13,CCC(C)C(=O)Nc1ccccc1O (centres undefined),inactive
14,COc1ccc(CCNc2ccncc2)cc1OC,inactive
15,NCCNc1c2ccccc2nc2ccccc12,inactive
16,COc1cccc(CCNc2c3ccccc3nc3ccccc23)c1,inactive
17,COc1ccc(CCC(=O)O)cc1OC,inactive
18,COc1ccc(CCNc2cncc3ccccc23)cc1OC,inactive
19,Cc1c(OCc2ccccc2)c(=O)ccn1CCNc1c2ccccc2nc2ccccc12,inactive

row,SMILES,inhibition
1,COc1ccc(CCN(C)CCc2ccccc2)cc1OC,inactive
2,Cc1c(O)c(=O)ccn1CCNc1c2ccccc2nc2ccccc12,inactive
3,COc1ccc(CCNc2c3ccccc3nc3ccccc23)cc1OC,inactive
4,O=c1cc(CO)oc(CN2CCCCC2)c1O,inactive
5,COc1ccc(CCN2CCN(C)CC2)cc1OC,inactive
6,COc1ccc(-c2csc(-c3ccccc3OC)n2)cc1OC,inactive
7,COc1ccc(CCN(C)c2ccncc2)cc1OC,inactive
8,COc1ccc(CC(=O)O)cc1OC,inactive
9,COc1ccc(CCN(C)c2ccnc3ccccc23)cc1OC,inactive
10,COc1ccc(CCN2CCc3ccccc3C2)cc1OC,inactive
11,COc1ccc(CCNC2CCN(Cc3ccccc3)CC2)cc1OC,inactive
12,COc1ccc(CCNc2ccc3ccccc3c2)cc1OC,inactive
13,COc1ccc(CNc2c3ccccc3nc3ccccc23)cc1OC,inactive
14,O=c1cc(CN2CCN(Cc3ccccc3)CC2)c2ccc(O)c(O)c2o1,inactive
15,COc1ccc(-c2nc(-c3ccccc3)c(-c3ccccc3)[nH]2)cc1OC,inactive
16,Oc1ccc(CCN2CCc3ccccc3C2)cc1O,inactive
17,O=C(c1ccco1)N1CCN(Cc2cc(=O)c(O)co2)CC1,inactive
18,COc1ccc(CCCNc2c3ccccc3nc3ccccc23)cc1OC,inactive
